Source: PMC6081960 (Bioorganic & medicinal chemistry letters, 2018)

Columns and labels:
REH cells = experiment: St. Jude cancer cell line panel, REH; format: cell-based, human; conditions: precursor B-cell ALL; confidence intervals in parentheses; NA: not active
Outline: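 REH: patient-derived precursor B-cell ALL line that expresses only wild-type MLL and wild-type AF4. Screened in a St. Jude panel with other ALL lines, a lymphoma line and mouse CPC300 cells.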

RAJI cells = experiment: St. Jude cancer cell line panel, RAJI; format: cell-based; conditions: Burkitt's lymphoma; confidence intervals in parentheses; NA: not active
Outline: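 RAJI Burkitt's lymphoma cells, FAB L3 subtype, served as the panel's single lymphoma line. Screened together with four ALL lines and mouse CPC300 choroid plexus carcinoma cells at St. Jude.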

NALM16 cells = experiment: St. Jude cancer cell line panel, NALM16; format: cell-based, human; conditions: ALL cell line; confidence intervals in parentheses; NA: not active
Outline: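 Human ALL line NALM16, derived from the peripheral blood of a child at relapse in 1977. Carries a near-haploid karyotype. Tested in a St. Jude screening panel alongside three other ALL lines, one lymphoma line and mouse choroid plexus carcinoma CPC300 cells.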

EC50 REH (REH cells): no activity
EC50 RAJI (RAJI cells): no activity
EC50 NALM16 (NALM16 cells): no activity
SMILES: CSc1ccc(/C=C2/C(C)=C(CC(=O)NCCN(C)C)c3cc(F)ccc32)cc1 [SSA, sulindac sulfide amide]
